Assay results: ChEMBL document CHEMBL4270643, “Structure-based drug design: Synthesis and biological evaluation of quinazolin-4-amine derivatives as selective Aurora A kinase inhibitors” (Eur J Med Chem, 2018)
Activity calls are given as the source filed them. The calls are words filed in the database; no cut-off is given here.

Experiments:
Mus musculus [1] = assay: Toxicity in BALB/c athymic nude mouse xenografted with human MDA-MB-231 cells assessed as effect on RDW-CV level at 30 mg/kg, ig administered every 2 days for 18 days measured post last dose; assay type: organism-based; conditions: in vivo, po
Procedure, shortened: (§1)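 After the 18-day intragastric course (every 2 days), blood cell counts taken from untreated, vehicle and dosed mice; groups compared by unpaired two-tailed t-test; mean ±SD, n=4.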

MDA-MB-231 [2] = assay: Antitumor activity against human MDA-MB-231 cells xenografted in BALB/c athymic nude mouse assessed as reduction in tumor size at 30 mg/kg, ig administered every 2 days for 18 days; assay type: functional, organism-based
Procedure, shortened: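 Nude mice with established MDA-MB-231 xenografts dosed intragastrically every 2 days for 18 days; vehicle control group; n=4 per group. Tumor volume estimated over time and compared by two-way repeated-measures ANOVA; dissected tumors weighed at end. Data as mean ±SD.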

Mus musculus [3] = assay: Toxicity in BALB/c athymic nude mouse xenografted with human MDA-MB-231 cells assessed as effect on HGB level at 30 mg/kg, ig administered every 2 days for 18 days measured post last dose; assay type: organism-based; conditions: in vivo, po; procedure, shortened: as §1
Mus musculus [4] = assay: Toxicity in BALB/c athymic nude mouse xenografted with human MDA-MB-231 cells assessed as effect on HCT level at 30 mg/kg, ig administered every 2 days for 18 days measured post last dose; assay type: organism-based; conditions: in vivo, po; procedure, shortened: as §1
Mus musculus [5] = assay: Toxicity in BALB/c athymic nude mouse xenografted with human MDA-MB-231 cells assessed as effect on liver weight at 30 mg/kg, ig administered every 2 days for 18 days measured post last dose; assay type: organism-based; conditions: in vivo, po
Procedure, shortened: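 Xenograft-bearing nude mice dosed intragastrically every 2 days for 18 days; body weight tracked throughout. After treatment ended, liver, lung, kidney and spleen weighed in untreated, vehicle and dosed groups; unpaired two-tailed t-test; mean ±SD, n=4.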

Mus musculus [6] = assay: Toxicity in BALB/c athymic nude mouse xenografted with human MDA-MB-231 cells assessed as effect on MCH level at 30 mg/kg, ig administered every 2 days for 18 days measured post last dose; assay type: organism-based; conditions: in vivo, po; procedure, shortened: as §1
MDA-MB-231 [7] = assay: Antiproliferative activity against human MDA-MB-231 cells after 48 hrs by CCK8 assay; assay type: functional, cell-based; conditions: MDA-MB-231, 48 h
Homo sapiens = species on record: Homo sapiens; assay: Selectivity ratio of IC50 for Aurora B (unknown origin) to IC50 for Aurora A (unknown origin)
MDA-MB-231 [8] = assay: Induction of apoptosis in human MDA-MB-231 cells assessed as annexin-V positive cells at 5 uM after 48 hrs by Annexin-V-FITC/propidium iodide staining based flow cytometry (reference value: 15.46 +/- 1.18%); assay type: functional
MDA-MB-231 [9] = assay: Induction of morphological changes in human MDA-MB-231 cells assessed as defects in chromosomal alignment at 1 uM by DAPI staining based microscopic analysis; assay type: functional, cell-based
Procedure, shortened: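 MDA-MB-231 cells incubated 24 h with 1 µM compound or 0.1% DMSO; immunofluorescence imaging of centrosomes, spindles and nuclei at ×1000 to score spindle polarity and chromosome alignment at the metaphase plate.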

Mus musculus [10] = assay: Toxicity in BALB/c athymic nude mouse xenografted with human MDA-MB-231 cells assessed as effect on RBC level at 30 mg/kg, ig administered every 2 days for 18 days measured post last dose; assay type: organism-based; conditions: in vivo, po; procedure, shortened: as §1
MOLT-4 = assay: Antiproliferative activity against human MOLT4 cells after 48 hrs by CCK8 assay; assay type: functional, cell-based; conditions: Homo sapiens, MOLT-4, 48 h; read-out: IC50
SK-BR-3 = assay: Antiproliferative activity against human SKBR3 cells after 48 hrs by CCK8 assay; assay type: functional, cell-based; conditions: Homo sapiens, SK-BR-3, 48 h; read-out: IC50
Mus musculus [11] = assay: Toxicity in BALB/c athymic nude mouse xenografted with human MDA-MB-231 cells assessed as effect on PLT level at 30 mg/kg, ig administered every 2 days for 18 days measured post last dose; assay type: organism-based; conditions: in vivo, po; procedure, shortened: as §1
HeLa = assay: Antiproliferative activity against human HeLa cells after 48 hrs by CCK8 assay; assay type: functional, cell-based; conditions: Homo sapiens, HeLa, 48 h; read-out: IC50
DU-145 = assay: Antiproliferative activity against human DU145 cells after 48 hrs by CCK8 assay; assay type: functional, cell-based; conditions: DU-145, 48 h

CCOC(=O)C1CCN(c2ccc3c(Nc4cc(C)[nH]n4)nc(-c4ccccc4)nc3c2)CC1
Activity (Mus musculus [1]): Non-Toxic | Activity (MDA-MB-231 [2]): Active | Activity (Mus musculus [3]): Non-Toxic | Activity (Mus musculus [4]): Non-Toxic | Activity (Mus musculus [5]): Non-Toxic | Activity (Mus musculus [6]): Non-Toxic | IC50 (MDA-MB-231 [7]): 1190 nM | Ratio IC50 (Homo sapiens): 66 | Activity (MDA-MB-231 [8]): 47.1% | Activity (MDA-MB-231 [9]): Active | Activity (Mus musculus [10]): Non-Toxic | IC50 (MOLT-4): 821 nM | IC50 (SK-BR-3): 2400 nM | Activity (Mus musculus [11]): Non-Toxic | IC50 (HeLa): 450 nM | IC50 (DU-145): 2050 nM
